# MEKK3 PB1 HTS: modulators (inhibitors or enhancers) of MEK5 binding to human MEKK3 PB1 domain. bead-based flow cytometry, Alexa488-MEK5 binding to MEKK3; actives lie on both sides; 0 = blocked by unlabeled MEK5, 100 = vehicle. binding response (% of control), % at 10 µM. actives 1.4% (n = 290,000);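 active = binding response more than 3 SD above or below the average of its plate-row segment, actives on both sides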;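 note: Alexa488 bead fluorescence after subtracting the streptavidin-only scavenger bead signal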
# Target sequence (Q99759 whole entry, looked up, the tested form may be a part): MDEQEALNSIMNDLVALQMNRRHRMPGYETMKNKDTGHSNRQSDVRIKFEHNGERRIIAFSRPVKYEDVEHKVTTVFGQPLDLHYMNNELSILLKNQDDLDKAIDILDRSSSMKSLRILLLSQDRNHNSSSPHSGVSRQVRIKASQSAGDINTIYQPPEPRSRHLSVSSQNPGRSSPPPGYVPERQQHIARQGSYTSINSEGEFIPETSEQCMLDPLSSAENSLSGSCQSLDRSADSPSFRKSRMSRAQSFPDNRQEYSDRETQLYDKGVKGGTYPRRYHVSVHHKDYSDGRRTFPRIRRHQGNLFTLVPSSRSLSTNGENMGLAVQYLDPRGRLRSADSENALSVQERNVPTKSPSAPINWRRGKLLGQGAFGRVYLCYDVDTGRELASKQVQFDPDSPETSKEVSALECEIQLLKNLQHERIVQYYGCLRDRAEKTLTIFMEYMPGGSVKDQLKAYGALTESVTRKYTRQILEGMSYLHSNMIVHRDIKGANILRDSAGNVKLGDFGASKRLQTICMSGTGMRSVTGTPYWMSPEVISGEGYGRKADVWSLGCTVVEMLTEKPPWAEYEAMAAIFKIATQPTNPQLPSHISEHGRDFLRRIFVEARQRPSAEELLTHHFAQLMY
# VIM-2 inhibitor: blocks Pseudomonas aeruginosa VIM-2 metallo-beta-lactamase. purified VIM-2, nitrocefin hydrolysis, epi-absorbance fluorescence. inhibition, % at 5.6 µM. actives 0.89% (n = 290,000);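 active = inhibition above the mean of all tested compounds plus 3 SD, cutoff set per screening run, cut at about 7.5% in these data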;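 note: red hydrolysis product quenches plate fluorescence so inhibitors raise well fluorescence; 0% = enzyme with DMSO and 100% = DMSO without enzyme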
# IMP-1 inhibitor: blocks Pseudomonas aeruginosa IMP-1 metallo-beta-lactamase; actives 0.45% (n = 290,000); purified IMP-1, nitrocefin hydrolysis, epi-absorbance fluorescence; AID 1556; inhibition, % at 5.6 µM;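 active = inhibition above the mean plus 3 SD of all compounds in the same screening run, cut at about 4.5% in these data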;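 note: 0% = IMP-1 with DMSO and 100% = DMSO wells lacking enzyme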
#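 System: purified IMP-1; amount: IMP-1 0.2 nM before substrate addition; compound: single dose, 5.6 µM; times: 25 °C, 15 min preincubation, 25 min reaction; signal: Epi-absorbance via hydrolysed-nitrocefin quenching of white-plate fluorescence, 480/530 nm, EDTA stop; benchmarks: DMSO with and without IMP-1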
# MEKK2mut PB1 HTS: signal of MEK5 binding to mutant human MEKK2 PB1 domain; bead flow cytometry, Alexa488-MEK5 binding to MEKK2 mutant; percent response, % at 10 µM; actives 0.35% (n = 290,000); AID 1530; in the data active = percent response above about 24%, passing the limit was not always enough
# MEKK2 WT-MEK5: raises or lowers MEK5 binding to wildtype human MEKK2 PB1 domain | bead flow cytometry, Alexa488-MEK5 binding to MEKK2 WT; actives lie on both sides | binding response (% of control), % at 10 µM | actives 1.1% (n = 290,000); in the data active = binding response below about 67% or above about 130%
# MEKK2wt confirm: raises or lowers MEK5 binding to wildtype human MEKK2, retest. shares compounds with MEKK3 PB1 HTS. bead flow cytometry, Alexa488-MEK5 binding to MEKK2 WT; actives lie on both sides. binding response (% of control), % at 10 µM. actives 2.4% (n = 5,900); in the data active = binding response below about 16% or above about 210%; inactive = in between
# MEKK2mut-MEK5: signal of MEK5 binding to mutant human MEKK2, retest. percent response, % at 10 µM. actives 2% (n = 5,900). AID 1893. bead flow cytometry, Alexa488-MEK5 binding to MEKK2 mutant. shares compounds with MEKK3 PB1 HTS; in the data active = percent response mostly above about 71%, no sharp cut-off; inactive = mostly below about 38%;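 note: higher means compound restores mutant binding toward wildtype level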
# MEKK3-MEK5 inh: confirmation of inhibitors of MEK5 binding to human MEKK3; shares compounds with MEKK3 PB1 HTS; bead flow cytometry, Alexa488-MEK5 binding to MEKK3; hits give low values; binding response (% of control), % at 10 µM; actives 1.8% (n = 5,900);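 active = binding response below 72% of control, or above a set upper limit, though filed actives all read lower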;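 note: 100% = DMSO only wells and 0% = binding blocked by excess unlabeled MEK5; lower values mean stronger disruption of MEK5 binding to MEKK3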
# * hit, by the source's call; nt = no result shown; + = active, no number; [ ] = dose if it differs, or a comment. Only some compounds are listed: those with a hit (about 3.4% of all), similar ones and a draw of the others.
SMILES,MEKK3 PB1 HTS,VIM-2 inhibitor,IMP-1 inhibitor,MEKK2mut PB1 HTS,MEKK2 WT-MEK5,MEKK2wt confirm,MEKK2mut-MEK5,MEKK3-MEK5 inh
Cc1[nH]c2ccccc2c1C(=O)C(=O)NCCCc1ccccc1,106.0,-4.0,-3.3,9.0,109.0,nt,nt,nt
CCCn1c(=O)c2c(c3ccccc31)OC(C)C(=O)N2 (configuration not stated),87.0,-1.2,-2.2,-5.0,90.0,nt,nt,nt
O=S(=O)(Nc1ccc2c(c1)OCO2)c1cccs1,132.0*,-2.5,-2.6,8.0,128.0,104.0,3.0,108.0
S=c1[nH]nc(-c2ccccc2Cl)n1CC1CCCO1 (configuration not stated),99.0,2.1,-2.9,8.0,99.0,nt,nt,nt
O=C(Cn1nc(-c2ccccc2Cl)ccc1=O)Nc1ccc(Br)cc1,140.0*,-4.4,-2.8,+,nt,103.0,0.0,104.0
COc1ccc(CN(C)CC(=O)Nc2cc(OC)c([N+](=O)[O-])cc2C)c(OC)c1,133.0*,1.0,1.4,0.0,106.0,111.0,5.0,100.0
CCCc1cc(=O)oc2c3c(cc(OCC(=O)NCCN4CCOCC4)c12)OC(C)(C)CC3,101.0,-1.4,-1.6,1.0,104.0,nt,nt,nt
CCOC(=O)c1c(NC(=O)c2cccs2)sc2c1CCCC2,1.0*[inhibitor],-2.4,-2.6,-9.0,-1.0*[inhibitor],98.0,6.0,98.0
Cn1nc(-c2ccccc2)c2cc(C(=O)O)sc21,94.0,1.0,-0.2,-2.0,96.0,nt,nt,nt
Cc1ccc(N(CC(=O)NCCSc2nc3ccccc3s2)S(=O)(=O)c2ccccc2)c(C)c1,150.0*,-1.9,-2.8,0.0,105.0,105.0,6.0,108.0
Cc1c(C#N)c(N=CN(C)C)c(C(=O)c2ccc(Br)cc2)n1-c1ccccc1,103.0,-0.5,-2.7,2.0,69.0*[inhibitor],96.0,-1.0,102.0
O=C(Nc1ccc(Cl)c(Cl)c1)N1N=CCC1c1ccccc1 (configuration not stated),133.0*,-0.8,-4.5,0.0,116.0,100.0,0.0,101.0
COC(=O)C1CCN(Cc2ccc(OCCCN3CCN(c4ccc([N+](=O)[O-])cc4)CC3)cc2)CC1,105.0,0.9,-2.8,39.0,144.0*,108.0,-1.0,86.0
C/C(=N\Nc1cccc(Cl)c1)C1(C)N(O)C(C)(C)C(c2ccco2)=[N+]1[O-] (configuration not stated),100.0,-0.7,-1.4,2.0,98.0,nt,nt,nt
Cc1cc2oc(=O)cc(CN3CCN(Cc4ccccc4)CC3)c2cc1O,94.0,-0.9,-1.5,-4.0,102.0,nt,nt,nt
COc1ccc(S(=O)(=O)CC(=O)c2cc(C)c(O)c(C)c2)cc1,107.0,0.9,-1.9,2.0,103.0,nt,nt,nt
Cc1ccc(/C=N/NC(=O)CCCOc2ccc(Cl)cc2Cl)cc1,137.0*,-1.3,-3.7,-1.0,101.0,98.0,-6.0,98.0
COc1cc(NC(=O)CN(C)Cc2cccc(F)c2)c(C)cc1[N+](=O)[O-],128.0*,-2.5,-4.5,0.0,112.0,104.0,-2.0,104.0
C[C@@H]1C[C@H]2[C@@H]3CCC4=CC(=O)C=C[C@]4(C)[C@@]3(F)[C@@H](O)C[C@]2(C)[C@H]1C(=O)CO,122.0*,-0.2,-1.4,8.0,99.0,102.0,3.0,107.0
CC(C)CCn1c(=O)c2ccccc2n2c(CCC(=O)NC3CCN(Cc4ccccc4)CC3)nnc12,92.0,3.9,-3.5,-2.0,96.0,nt,nt,nt
CCN(CC(=O)Nc1ccccc1-c1ccccc1)Cc1nc2ccccc2c(=O)[nH]1,64.0*[inhibitor],-6.1,-3.7,-3.0,72.0,98.0,-3.0,97.0
NS(=O)(=O)c1ccc(CNC(=O)COc2ccc3c4c(c(=O)oc3c2)CCCC4)cc1,102.0,6.0,-3.8,2.0,103.0,nt,nt,nt
CCN(CC)c1ccc(C=C2C(=O)OC(c3ccccc3)OC2=O)cc1 (configuration not stated),102.0,-2.4,-2.5,-4.0,92.0,nt,nt,nt
c1csc(-c2ccc(N3CCOCC3)nn2)c1,98.0,-1.1,-1.7,-1.0,101.0,nt,nt,nt
COC(=O)c1ccc(CSc2ccc3nnc(-c4ccc(F)cc4)n3n2)o1,102.0,0.8,-1.1,-7.0,96.0,nt,nt,nt
SMILES,MEKK3 PB1 HTS,VIM-2 inhibitor,IMP-1 inhibitor,MEKK2mut PB1 HTS,MEKK2 WT-MEK5,MEKK2wt confirm,MEKK2mut-MEK5,MEKK3-MEK5 inh
C/C(=N\NC(=O)C1CC1)c1ccc2c(c1)OCCO2,4.0*[inhibitor],-4.8,-2.5,-46.0,6.0*[inhibitor],109.0,7.0,105.0
Cc1cc(NC(=O)CSc2nc(-c3cccs3)cc(C(F)(F)F)n2)no1,89.0,-4.0,-2.3,-35.0,-7.0*[inhibitor],96.0,0.0,100.0
COc1ccnc(Oc2ccccc2)c1C(=O)N/C=N/OCc1ccccc1,67.0*[inhibitor],-2.2,-1.8,-39.0,68.0,103.0,-3.0,103.0
CNC(=O)COC(=O)CCC(=O)c1cccs1,103.0,-2.3,-1.1,2.0,96.0,nt,nt,nt
COCC(=O)N1CCC(Oc2ccc(C(=O)NCCc3ccncc3)cc2)CC1,128.0*,-0.7,-2.4,+,610.0*,107.0,3.0,106.0
N#CC1=C(N)OC2=C(CC/C2=C\c2ccccc2Cl)C1c1ccccc1Cl (configuration not stated),103.0,-0.7,-0.8,13.0,104.0,nt,nt,nt
Cc1ccc2occ(/C=C/C(=O)O)c(=O)c2c1,95.0,-2.5,-0.4,9.0,99.0,nt,nt,nt
Cc1ccc2sc(N(CCCN(C)C)C(=O)c3ccc(S(=O)(=O)N(C)C)cc3)nc2c1C,103.0,-2.5,-2.0,22.0,135.0,nt,nt,nt
CC[n+]1c(/C=C/C=C/N(C(C)=O)c2ccccc2)sc2ccccc21,2.0*[inhibitor],4.2,-2.6,-16.0,nt,13.0*[inhibitor],7.0,87.0
CCCN1CCN(C(=O)CCNC(=O)Cn2cnc3ccccc3c2=O)CC1,105.0,-0.8,-0.7,11.0,108.0,nt,nt,nt
Cc1ccc(S(=O)(=O)N(CC(=O)Nc2ccc(Cl)c([N+](=O)[O-])c2)C2CCCCC2)cc1,107.0,-1.6,-1.9,27.0,146.0*,132.0,20.0,106.0

# Bioassay records as filed in PubChem.
